Experimental data as given in the M2OR odorant receptor database.

Experiments:
Settings in all cases: stereoisomer not certain
[1] = test system: O56A4 I247A
Outline: (§1)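 Transient luciferase assays in mammalian cell lines were common, though methods varied by source. The values come from published papers and their supplementary material, with extra details from the original authors when needed. Responsive refers to a measured signal the original authors judged statistically different from baseline, and non-responsive (inactive) to the remainder.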

[2] = test system: O56A4 I247V
Chain of O56A4 I247V (as listed by the source, stated change not applied): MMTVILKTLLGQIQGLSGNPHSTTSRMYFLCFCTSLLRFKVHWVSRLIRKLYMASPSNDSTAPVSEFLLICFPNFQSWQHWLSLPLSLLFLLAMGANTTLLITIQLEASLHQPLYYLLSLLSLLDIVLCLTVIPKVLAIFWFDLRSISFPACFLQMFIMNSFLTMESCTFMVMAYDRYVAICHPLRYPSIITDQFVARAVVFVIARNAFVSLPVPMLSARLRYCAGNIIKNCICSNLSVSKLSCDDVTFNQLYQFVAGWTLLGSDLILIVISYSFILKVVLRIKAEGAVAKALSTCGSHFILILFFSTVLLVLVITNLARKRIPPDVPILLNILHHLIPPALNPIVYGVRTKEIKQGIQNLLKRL
Outline: as §1

[3] = test system: O56A4
Chain of O56A4 (as listed by the source): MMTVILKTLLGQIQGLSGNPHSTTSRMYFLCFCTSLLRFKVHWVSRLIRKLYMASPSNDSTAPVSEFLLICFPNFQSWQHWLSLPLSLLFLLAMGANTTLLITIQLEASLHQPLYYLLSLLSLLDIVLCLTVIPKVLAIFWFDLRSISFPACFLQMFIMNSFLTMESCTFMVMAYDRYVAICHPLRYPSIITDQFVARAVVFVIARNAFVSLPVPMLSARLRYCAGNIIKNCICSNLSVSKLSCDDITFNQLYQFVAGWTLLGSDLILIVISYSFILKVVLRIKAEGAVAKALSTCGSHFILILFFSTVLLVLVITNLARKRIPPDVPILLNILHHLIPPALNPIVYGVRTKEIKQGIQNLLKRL
Outline: as §1

[4] = test system: O56A5 V104L
Chain of O56A5 V104L (as listed by the source, stated change not applied): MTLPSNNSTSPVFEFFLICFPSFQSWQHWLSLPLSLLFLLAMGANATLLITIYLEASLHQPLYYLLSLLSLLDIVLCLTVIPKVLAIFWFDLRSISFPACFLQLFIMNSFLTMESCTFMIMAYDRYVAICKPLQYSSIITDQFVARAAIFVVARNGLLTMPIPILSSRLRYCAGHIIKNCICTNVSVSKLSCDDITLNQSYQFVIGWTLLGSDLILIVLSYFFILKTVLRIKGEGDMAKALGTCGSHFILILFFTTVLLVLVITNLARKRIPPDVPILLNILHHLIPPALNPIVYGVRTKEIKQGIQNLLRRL
Outline: as §1

[5] = test system: O56B1 C106R L214F
Outline: as §1

[6] = test system: O56B1 L214F
Chain of O56B1 L214F (as listed by the source, stated change not applied): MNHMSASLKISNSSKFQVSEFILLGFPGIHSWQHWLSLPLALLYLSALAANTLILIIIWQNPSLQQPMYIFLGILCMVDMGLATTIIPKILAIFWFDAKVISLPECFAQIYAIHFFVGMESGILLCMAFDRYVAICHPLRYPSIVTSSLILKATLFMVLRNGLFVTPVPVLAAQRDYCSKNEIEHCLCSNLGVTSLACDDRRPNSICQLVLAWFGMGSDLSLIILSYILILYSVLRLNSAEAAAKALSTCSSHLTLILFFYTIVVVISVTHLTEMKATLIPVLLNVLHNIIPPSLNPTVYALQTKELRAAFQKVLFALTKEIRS
Outline: as §1

[7] = test system: O56B4
Chain of O56B4 (as listed by the source): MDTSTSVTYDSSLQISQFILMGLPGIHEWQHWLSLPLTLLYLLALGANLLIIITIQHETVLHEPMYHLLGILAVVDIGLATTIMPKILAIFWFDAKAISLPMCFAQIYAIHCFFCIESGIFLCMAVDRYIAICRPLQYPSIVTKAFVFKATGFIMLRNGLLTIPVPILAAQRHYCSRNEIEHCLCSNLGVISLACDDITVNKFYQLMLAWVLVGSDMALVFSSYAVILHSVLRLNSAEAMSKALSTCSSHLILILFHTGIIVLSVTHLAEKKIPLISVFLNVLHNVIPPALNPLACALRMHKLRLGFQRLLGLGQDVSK
Outline: as §1

[8] = test system: O5AC2
Chain of O5AC2 (as listed by the source): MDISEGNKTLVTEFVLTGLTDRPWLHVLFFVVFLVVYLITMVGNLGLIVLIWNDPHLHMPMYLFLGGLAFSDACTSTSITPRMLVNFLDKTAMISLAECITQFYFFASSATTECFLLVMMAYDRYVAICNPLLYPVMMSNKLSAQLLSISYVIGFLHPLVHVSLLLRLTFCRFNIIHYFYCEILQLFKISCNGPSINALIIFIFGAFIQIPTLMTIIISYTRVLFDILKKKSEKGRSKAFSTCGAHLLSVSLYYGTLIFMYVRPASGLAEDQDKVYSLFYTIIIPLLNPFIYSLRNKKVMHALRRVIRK
Outline: as §1

[9] = test system: O5AK2 M92I
Chain of O5AK2 M92I (as listed by the source, stated change not applied): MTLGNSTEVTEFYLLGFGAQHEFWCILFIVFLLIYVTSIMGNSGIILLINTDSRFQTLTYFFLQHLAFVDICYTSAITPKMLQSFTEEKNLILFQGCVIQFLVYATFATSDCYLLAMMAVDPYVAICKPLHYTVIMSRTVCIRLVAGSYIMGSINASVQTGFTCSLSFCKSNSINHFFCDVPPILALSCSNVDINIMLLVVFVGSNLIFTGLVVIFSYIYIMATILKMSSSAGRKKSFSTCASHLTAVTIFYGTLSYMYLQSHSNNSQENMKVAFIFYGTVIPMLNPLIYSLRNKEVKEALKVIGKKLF
Outline: as §1

[10] = test system: O5AN1 C142Y L289F
Outline: as §1

[11] = test system: O5AN1 L289F
Chain of O5AN1 L289F (as listed by the source, stated change not applied): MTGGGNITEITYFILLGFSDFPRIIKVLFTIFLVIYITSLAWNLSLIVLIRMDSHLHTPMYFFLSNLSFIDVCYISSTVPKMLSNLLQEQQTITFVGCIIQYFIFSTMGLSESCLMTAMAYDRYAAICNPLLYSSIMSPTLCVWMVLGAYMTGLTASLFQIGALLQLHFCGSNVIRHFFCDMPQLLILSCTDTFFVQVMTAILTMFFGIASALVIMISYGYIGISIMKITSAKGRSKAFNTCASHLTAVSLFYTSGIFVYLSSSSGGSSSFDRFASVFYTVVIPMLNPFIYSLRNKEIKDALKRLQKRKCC
Outline: as §1

[12] = test system: O5AP2 A105T
Chain of O5AP2 A105T (as listed by the source, stated change not applied): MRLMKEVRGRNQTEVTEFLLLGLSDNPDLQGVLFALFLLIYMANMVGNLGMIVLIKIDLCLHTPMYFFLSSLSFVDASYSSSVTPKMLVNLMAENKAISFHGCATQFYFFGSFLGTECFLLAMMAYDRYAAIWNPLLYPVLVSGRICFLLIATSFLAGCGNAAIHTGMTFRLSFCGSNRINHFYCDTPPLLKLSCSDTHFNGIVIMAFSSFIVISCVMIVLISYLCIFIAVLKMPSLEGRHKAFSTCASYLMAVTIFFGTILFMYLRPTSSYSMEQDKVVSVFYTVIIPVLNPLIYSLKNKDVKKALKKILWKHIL
Outline: as §1

[13] = test system: O5AU1
Chain of O5AU1 (as listed by the source): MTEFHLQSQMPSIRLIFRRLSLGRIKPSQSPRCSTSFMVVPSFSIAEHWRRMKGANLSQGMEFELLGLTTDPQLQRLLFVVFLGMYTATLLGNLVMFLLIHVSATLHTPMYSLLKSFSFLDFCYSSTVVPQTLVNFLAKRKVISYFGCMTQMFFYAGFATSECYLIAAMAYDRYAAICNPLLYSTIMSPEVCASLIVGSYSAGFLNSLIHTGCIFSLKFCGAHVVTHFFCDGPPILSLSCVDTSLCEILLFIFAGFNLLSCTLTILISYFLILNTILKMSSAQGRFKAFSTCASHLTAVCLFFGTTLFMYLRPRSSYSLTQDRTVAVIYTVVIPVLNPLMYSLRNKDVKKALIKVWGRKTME
Outline: as §1

[14] = test system: O5H14
Chain of O5H14 (as listed by the source): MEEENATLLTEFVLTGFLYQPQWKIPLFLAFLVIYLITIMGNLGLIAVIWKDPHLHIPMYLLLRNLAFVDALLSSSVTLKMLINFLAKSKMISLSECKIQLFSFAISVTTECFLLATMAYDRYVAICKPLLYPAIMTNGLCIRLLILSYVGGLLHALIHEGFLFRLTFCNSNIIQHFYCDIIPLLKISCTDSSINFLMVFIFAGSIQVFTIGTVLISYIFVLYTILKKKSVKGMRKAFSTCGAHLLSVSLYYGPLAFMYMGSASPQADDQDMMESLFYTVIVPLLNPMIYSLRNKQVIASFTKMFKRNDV
Outline: as §1

[15] = test system: O5H15 V108I S148T T167S
Outline: as §1

[16] = test system: O6C65 T222A
Chain of O6C65 T222A (as listed by the source, stated change not applied): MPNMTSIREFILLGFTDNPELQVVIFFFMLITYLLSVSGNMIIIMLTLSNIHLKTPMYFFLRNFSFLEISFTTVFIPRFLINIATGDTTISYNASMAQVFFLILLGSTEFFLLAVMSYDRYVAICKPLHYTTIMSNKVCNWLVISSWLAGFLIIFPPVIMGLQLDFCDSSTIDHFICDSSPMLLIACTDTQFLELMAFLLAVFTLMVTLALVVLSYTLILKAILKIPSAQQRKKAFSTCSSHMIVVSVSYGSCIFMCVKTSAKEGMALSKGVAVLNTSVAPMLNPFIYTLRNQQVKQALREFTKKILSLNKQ
Outline: as §1

[17] = test system: O6C70 L181P
Chain of O6C70 L181P (as listed by the source, stated change not applied): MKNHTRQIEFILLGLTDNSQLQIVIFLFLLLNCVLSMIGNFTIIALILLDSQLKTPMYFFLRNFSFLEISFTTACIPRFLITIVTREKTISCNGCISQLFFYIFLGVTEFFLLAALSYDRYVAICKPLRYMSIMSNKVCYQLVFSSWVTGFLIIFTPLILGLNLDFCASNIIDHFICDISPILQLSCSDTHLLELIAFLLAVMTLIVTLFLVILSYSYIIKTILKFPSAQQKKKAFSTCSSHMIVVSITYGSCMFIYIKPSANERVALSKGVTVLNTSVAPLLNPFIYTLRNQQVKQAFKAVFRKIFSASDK
Outline: as §1

[18] = test system: O7E24 S193F P242S
Outline: as §1

[19] = test system: O7E24
Chain of O7E24 (as listed by the source): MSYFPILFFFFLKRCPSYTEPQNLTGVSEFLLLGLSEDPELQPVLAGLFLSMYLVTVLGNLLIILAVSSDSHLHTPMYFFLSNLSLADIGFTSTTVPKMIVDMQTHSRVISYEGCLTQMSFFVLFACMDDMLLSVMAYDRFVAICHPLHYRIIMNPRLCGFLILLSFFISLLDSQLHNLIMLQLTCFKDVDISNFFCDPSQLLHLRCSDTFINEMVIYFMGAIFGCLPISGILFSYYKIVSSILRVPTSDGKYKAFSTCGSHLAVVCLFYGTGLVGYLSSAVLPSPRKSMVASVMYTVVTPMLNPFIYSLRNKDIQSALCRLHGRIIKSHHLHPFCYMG
Outline: as §1

Measured: odorant receptor agonist call;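 further: active if original authors judged signal statistically different from baseline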

Chain of O56A4 I247A (as listed by the source, stated change not applied): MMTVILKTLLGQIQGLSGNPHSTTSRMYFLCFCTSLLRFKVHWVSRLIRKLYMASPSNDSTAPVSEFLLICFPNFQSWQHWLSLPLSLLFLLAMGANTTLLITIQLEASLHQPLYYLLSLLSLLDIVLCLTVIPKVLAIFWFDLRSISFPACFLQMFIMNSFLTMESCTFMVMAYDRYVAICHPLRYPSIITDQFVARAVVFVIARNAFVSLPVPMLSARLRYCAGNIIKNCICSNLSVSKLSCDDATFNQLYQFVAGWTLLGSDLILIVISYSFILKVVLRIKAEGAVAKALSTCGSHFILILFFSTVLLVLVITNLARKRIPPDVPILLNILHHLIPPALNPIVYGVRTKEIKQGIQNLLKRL

C=CCOC(=O)Cc1ccccc1
inactive: [1] | [2] | [3] | [4] | [5] | [6] | [7] | [8] | [9] | [10] | [11] | [12] | [13] | [14] | [15] | [16] | [17] | [18] | [19]
